The data set in a line: Toxicity liver stage against HepG2, at 10uM. The data set is classed as cell-based. On the set-up: test concentration 10 uM, cell line HepG2-A16-CD81EGFP. The conditions noted are these: human, HepG2-A16-CD81EGFP cells; read-out: INHIBITION
In outline: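 Uninfected HepG2-A16-CD81EGFP cells, 3 × 10^3 per well, 1536-well, plated on prespotted compound at 10 μM final, parasite-free screening media added to match infected plates; puromycin 10 μM positive, DMSO 0.5% negative; run in parallel with 48 h PbLuc assay at 37 °C, 5% CO2; viability by CellTiter-Glo luminescence, normalized to controls.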
Turning to `CN(CC(F)(F)F)C(=O)CNC(=O)Cc1ccc(O)cc1Cl`, the cytotoxicity at 10 µM is -1.11%.
The same measure for `O=C(O)[C@@H]1CN(C(=O)c2ccc(Cl)cc2)C[C@H]1c1cccc(F)c1`: -132%; for `CC(C(=O)NCc1ccc(N2CCCC2)nc1)S(C)(=O)=O` (stereo not given): -13.4%; for `Cc1cc(C)n(CC2CN(Cc3nnc(C)o3)CCO2)n1` (stereo not given): -7.95%.
As to `Cc1ccc(N2CC[C@H](OCC3CC3)[C@@H]2Cc2cnn(C)c2)nn1`, the cytotoxicity at 10 µM was -10.7%.
The same measure for `CN1CCC(c2nccnc2Nc2cnccn2)CC1`: -4.27%; for `N#Cc1ccc(N2CCC3(CCC(=O)N3Cc3cccnc3)CC2)nc1`: -112%.
The same measure for `CNc1ccc(CC2CCCN(C(=O)c3scnc3C)C2)nn1` (stereo not given): -10.4%.
Turning to `O=C(NCC1CC1)[C@@H]1CC[C@@H]2[C@@H](CCN2Cc2ccco2)O1`, the cytotoxicity at 10 µM was 4.62%.
The same measure for `COc1c[nH]c(C(=O)N2CCN(c3ccccc3)CC2)cc1=O`: 0.0868%.
The same measure for `Cc1n[nH]c(C2CN(C(=O)Cn3ccccc3=O)CCO2)n1` (stereo not given): 5.75%.
The same measure for `NC(=O)C1CCN(C(=O)c2ccc(Cn3cc(Br)cn3)cc2)CC1`: -6.24%; for `COc1cc(OC)c(-n2nnc(C(=O)O)c2C)cc1Cl`: -16.8%; for `COc1ccc(N(C)C(=O)c2ccc(Cl)c(S(C)(=O)=O)c2)cn1`: -11.2%.
In the case of `CCc1nsc(N2CCN(C(=O)COc3ccccc3)CC2)n1`, the cytotoxicity at 10 µM was -3.49%.
The same measure for `CC(=O)N1CCN([C@@H]2CCC[C@@H](N(C)C(=O)C3CC3)[C@H]2O)CC1`: -5.97%; for `CCN(CC)C(CNC(=O)c1ccnc(N(C)C)c1)c1ccsc1` (stereo not given): -149%; for `O=C(c1cc2cc(I)ccc2[nH]1)N1CCC(Nc2cccnn2)CC1`: -8.12%.
Take `CN1CCCC(c2cncc(-c3cccc(C(F)(F)F)c3)n2)C1` (stereo not given): the cytotoxicity at 10 µM was found to be 8.92%.
The same measure for `Cc1ccc(-c2nc(CN3C[C@@H](C)NC[C@@H]3C)c(C)o2)s1`: -11.7%; for `O=C(CCN1CCOC1=O)N(Cc1ccncc1)CC1CCCO1` (stereo not given): 0.606%; for `CS(=O)(=O)c1nnc(NC(=O)CCc2ccc(Cl)s2)[nH]1`: 6.13%.
The same measure for `CC(C)CCN1CCN(Cc2nc(C3CC3)no2)CC1`: -8.77%; for `CC(C)CNC(=O)c1c(-n2cnnn2)sc2c1CCCC2`: 10.8%.
The same measure for `CC1CCc2nc(O)c(C(=O)NCc3ccccn3)cc2C1` (stereo not given): -2.99%; for `CC1CN(c2ccc(CNC(=O)NCCO)cn2)CCO1` (stereo not given): 6.15%.
Take `CC(=O)N1CCCC(c2ncncc2-c2ccncc2)C1` (stereo not given): the cytotoxicity at 10 µM was -15.3%.
The same measure for `COCc1ccccc1NC(=O)[C@@H]1CCCN1C(=O)c1ccco1`: -6.34%.
The same measure for `NC(=O)CN1CCN(C(=O)c2cc(Cl)cc3cccnc23)CC1`: -9.19%.
`c1cnn(C2CN(Cc3noc(C4CC4)n3)C2)c1`: the cytotoxicity at 10 µM was 0.138%.
The same measure for `COc1ccc(CN2CCc3ncnc(C4CCOC4)c3CC2)cc1` (stereo not given): -9.25%; for `COCCc1noc(CN(C)c2cc(C)ncn2)n1`: 11.9%; for `Cc1ccc(C)c2c(O)cc(CNCC(N)=O)nc12`: -3.35%.
The same measure for `CCC1CN(C(=O)c2cnc(-c3cnn(C)c3)s2)CCO1` (stereo not given): 8.79%.
As for `Cn1ccnc1-c1ccc(NC[C@H]2CCc3ccccc3O2)nn1`, the cytotoxicity at 10 µM is -5.71%.
Regarding `CCc1ccc(CN2CC[C@H]3C[C@H](c4nnc(C)[nH]4)O[C@@H]3C2)o1`, the cytotoxicity at 10 µM is -8.51%.
With `COc1cccc(CN2CCC3(CC2)CCN(C(=O)[C@@H]2CCCO2)C3)c1`, the cytotoxicity at 10 µM was found to be 0.523%.
For the molecule `Fc1cccc(N2CCCC3(CN(Cc4ccncc4)CCO3)C2)c1` (stereo not given), the cytotoxicity at 10 µM is 8.98%.
The same measure for `Cc1n[nH]c(C)c1S(=O)(=O)N(C)Cc1nn(C)c(Cl)c1Cl`: 0.303%.
In the case of `CC(NC(=O)NCCCN1CCCC1)c1nncn1C` (stereo not given), the cytotoxicity at 10 µM is -0.373%.
The same measure for `O=C(Nc1nnc(C2CC2)s1)NC1CCN(Cc2ccccc2)C1` (stereo not given): -10.7%; for `CCN1Cc2cc(F)ccc2N(CC(O)C(F)(F)F)CCC1=O` (stereo not given): -3.4%; for `CN(C)c1ncccc1CNS(=O)(=O)c1ccc(F)cc1F`: -3%.
The same measure for `COc1cccnc1NC(=O)COc1ccc(F)cc1F`: 8.68%.
For `CC(C)(C)OC(=O)NCC1CCCCN1Cc1cccc(C(N)=O)c1` (stereo not given), the cytotoxicity at 10 µM is -2.27%.
For the molecule `O=C1NCCN1C1CCN(CCOc2ccccc2Cl)CC1`, the cytotoxicity at 10 µM was -6.69%.
Take `Cc1n[nH]c(C)c1CC(=O)N1CCCN(C)C2(CCN(C)CC2)C1`: the cytotoxicity at 10 µM was determined as 11.7%.
As for `Cn1c(=O)c2sccc2n(CC(=O)Nc2cccc(Cl)c2)c1=O`, the cytotoxicity at 10 µM stood at 5.86%.
In the case of `CC(C)(C)c1ncc2c(n1)CN(C(=O)c1ccc(-c3nc[nH]n3)cc1)C2`, the cytotoxicity at 10 µM is -16.8%.
Take `CCn1nc(C)cc1C(=O)OCCNC(=O)c1ccccc1`: the cytotoxicity at 10 µM was 1.44%.
Turning to `COc1ccc(C)cc1C(=O)N1CCCC(n2nc(C)nc2C)C1` (stereo not given), the cytotoxicity at 10 µM was -5.68%.
As to `Cc1cccc(C(C(=O)N2CC(c3ccncc3)C2)N(C)C)c1` (stereo not given), the cytotoxicity at 10 µM is -8.29%.
The same measure for `CCCc1noc(C2CCCCN2C(=O)CCc2cnn(C)c2)n1` (stereo not given): -1.89%; for `O=C1CCC2(CCCN(c3ncc(F)cn3)CC2)N1CC1CC1` (stereo not given): -0.291%; for `CSc1ncnc(NCc2ccccc2F)c1C#N`: 1.67%.
As for `Cc1csc([C@H]2C[C@@H]3CCN(C(=O)c4ccnnc4)C[C@H]3O2)n1`, the cytotoxicity at 10 µM was -1.95%.
On to `CCc1nccn1CC(=O)N1C[C@@H]2CC[C@H]1CN(c1ncccn1)C2`, for which the cytotoxicity at 10 µM was -7.9%.
The same measure for `COCCn1cnnc1CNc1cc(C)nc2c(C)c(C)nn12`: -0.715%.
The same measure for `CN1CCN([C@@H]2CN(C(=O)c3ccnnc3)[C@@H]3CCCO[C@H]23)CC1`: 7.16%.
For the molecule `c1cc(CN2CCO[C@H]3[C@H](OCCN4CCCC4)CC[C@@H]32)co1`, the cytotoxicity at 10 µM worked out at 6.49%.
Consider `CN(C(=O)Cn1nc(-c2ccc(Br)cc2)ccc1=O)C1CCS(=O)(=O)C1` (stereo not given), for which the cytotoxicity at 10 µM was found to be 4.38%.
`O=C(C[S+]([O-])Cc1ccc(Cl)cc1Cl)N1CCc2sccc2C1` (stereo not given): the cytotoxicity at 10 µM amounted to 2.13%.
Turning to `O=C1CCC[C@]2(CN(S(=O)(=O)C3CCCCC3)C[C@H]2c2cccnc2)N1`, the cytotoxicity at 10 µM was -12.4%.
In the case of `Cc1ncnc(N2CCCN(c3nc4ccccc4s3)CC2)c1C`, the cytotoxicity at 10 µM was found to be 55.5%.
The same measure for `CC[C@@H](CO)NC(=O)c1coc(COc2ccc3sc(C)nc3c2)n1`: 4.67%.
On to `Cc1csc2nc3n(c(=O)c12)CCN(C(=O)c1ccncc1)CC3`, for which the cytotoxicity at 10 µM was -2.65%.
The same measure for `CS(=O)(=O)c1ccc(CNC(=O)N2CCC(c3ccccc3)CC2)cc1`: -0.884%.
The same measure for `CCOC(=O)CNc1nc(COC)nc2c1cnn2C`: 9%.
The same measure for `CC(C)c1nnsc1CNC(=O)C1CCN(C(=O)C2CC2)CC1`: -0.439%.
`CN(C)CC1CCCCN1C(=O)c1ccc(N2CCOCC2)cc1` (stereo not given): the cytotoxicity at 10 µM is -0.0679%.
Turning to `Cc1cc(C(=O)N2CCc3[nH]nc(-c4ccc5c(c4)OCO5)c3C2)no1`, the cytotoxicity at 10 µM is -137%.
The same measure for `CCOCC1CN(Cc2ccccn2)Cc2nn(CC3CC3)cc21` (stereo not given): -0.966%; for `CC(=O)c1cccc(NC(=O)N(CC(F)F)C2CC2)c1`: 2.08%; for `COc1ccccc1OCC(=O)N1CCN(Cc2noc(C)n2)CC1`: 3.82%.
`Cn1cc(NC(=O)N2CCC(Cc3ccccc3)CC2)ccc1=O`: the cytotoxicity at 10 µM amounted to 1.07%.
As to `CNC(=O)c1ccc(S(=O)(=O)NCCc2ccccn2)cc1`, the cytotoxicity at 10 µM was -14.3%.
The same measure for `COCC1CCN(c2cc(C3CN(C)CCO3)nc(C)n2)CC1` (stereo not given): 4.71%; for `Cn1ccnc1-c1cccc(NC(=O)NCC(=O)NC(C)(C)C)c1`: -3.84%; for `O=C(c1ccc(-c2cc[nH]n2)cc1)N1CC[C@H](CO)[C@H](O)C1`: 4.52%.
For `Cc1cc(C#N)ccc1S(=O)(=O)NCc1cnc(N(C)C)n1C`, the cytotoxicity at 10 µM is -2.64%.
Take `CCN1CC2(CCC1=O)CCN(CCOc1ccc(F)cc1)CC2`: the cytotoxicity at 10 µM was 4.19%.
With `O=C(c1cccc(CO)n1)N1CCCC1c1nc2cc(F)ccc2[nH]1` (stereo not given), the cytotoxicity at 10 µM was -1.26%.
Take `CC(C)c1cc(NCC2(CO)CCCC2)ncn1`: the cytotoxicity at 10 µM was 11.9%.
The same measure for `CCOCc1ncn2c1CN(C(=O)Nc1ccccc1)CC2`: 3.54%; for `CCN(C(=O)c1ccc2nnc(C3CCN(C(C)=O)C3)n2c1)C(C)C` (stereo not given): -107%; for `CC(NC(=O)CCS(=O)(=O)C1CCCC1)c1nc(-c2ccccc2)c[nH]1` (stereo not given): 1.05%.
Consider `O=C(c1ccccn1)N1CCC2(CC1)CN(c1cncnc1)C(=O)CO2`, for which the cytotoxicity at 10 µM was -67%.
For the molecule `CC(C)c1nccn1-c1cncc(C2CCCN2Cc2cccnc2)n1` (stereo not given), the cytotoxicity at 10 µM was -6.27%.
The same measure for `CCC(=O)N1CC[C@H]2[C@H](C[C@@H](Cn3cccn3)N2c2nccs2)C1`: 5.68%; for `CCN(CC(C)C#N)C(=O)CNc1ccc(C(N)=O)c(C)c1` (stereo not given): 8.54%; for `CC(C)(C)S(=O)(=O)c1ccc(N2CCN(c3ccccc3)CC2)nn1`: -4.81%.
The same measure for `CCc1nc(C2CCCN(C(=O)c3ccccc3O)C2)no1` (stereo not given): -7.39%; for `Cc1nc(CN(CCS(C)(=O)=O)C(C)(C)C)no1`: -1.86%; for `O=c1c2cnc(N3CCCC3)nc2ccn1-c1cccc(F)c1`: 3.36%.
For the molecule `Cc1noc(C(C)N2CCC(c3nc4ccccc4[nH]3)CC2)n1` (stereo not given), the cytotoxicity at 10 µM was -6.4%.
